Source: ChEMBL document CHEMBL4354868, “6-Arylmethylidene Penicillin-Based Sulfone Inhibitors for Repurposing Antibiotic Efficiency in Priority Pathogens” (J Med Chem, 2020)
In brackets after ≈: the same amount, converted by molar mass. Activity calls are given as the source filed them. No cut-off for these calls is given here.

Legend:
[1] = system: Escherichia coli; assay: (§1) Inhibition of CTX-M2 in beta-lactam-resistant Escherichia coli TG1 transfected with pBGS18 plasmid encoding replication origin and kanamycin resistance assessed as potentiation of ampicillin-induced antibacterial activity by measuring fold reduction in ampicillin MIC at 16 ug/mL in Mueller-Hinton broth by CLSI protocol based method relative to ampicillin MIC alone
Procedure, shortened: (§2)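 MIC of the reporter antibiotic measured by CLSI broth microdilution in Mueller-Hinton II broth, with and without inhibitor at 16 µg mL-1. Reporters were ampicillin for class A (TEM-1, CTX-M-2), ceftazidime for class C (CMY-2, DHA-1) and imipenem for class D (OXA-23, OXA-24/40, OXA-48). MIC is the lowest concentration with no visible growth, mean of three independent replicates. Strains were grown in LB at 37 °C, with kanamycin or ampicillin at 50 mg L-1 where needed.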

[2] = system: Escherichia coli; assay: (§3) Inhibition of CMY-2 in beta-lactam-resistant Escherichia coli TG1 transfected with pBGS18 plasmid encoding replication origin and kanamycin resistance assessed as potentiation of ceftazidime-induced antibacterial activity by measuring ceftazidime MIC at 16 ug/mL in Mueller-Hinton broth by CLSI protocol based method (reference value: 32 ug/mL); procedure, shortened: as §2
[3] = system: Escherichia coli; assay: as §1, with “measuring” for “measuring fold reduction in”, “(Rvb > 1024 ug/mL)” for “relative to ampicillin MIC alone”; procedure, shortened: as §2
[4] = Inhibition of carbapenem-resistant Acinetobacter baumannii ATCC 17978 OXA-24/40 expressed in Escherichia coli BL21 using nitrocefin as substrate measured after 15 mins by spectrophotometry analysis
[5] = target: Beta-lactamase TEM-1 (Escherichia coli) (UniProt Q4GY26); assay: Inhibition of TEM-1 in penicillin-resistant Escherichia coli TG1 transfected with pBGS18 plasmid encoding replication origin and kanamycin resistance assessed as potentiation of ampicillin-induced antibacterial activity by measuring ampicillin MIC at 16 ug/mL in Mueller-Hinton broth by CLSI protocol based method (Rvb > 1024 ug/mL); procedure, shortened: as §2
[6] = system: Klebsiella pneumoniae; assay: Inhibition of OXA-48 in beta-lactam-resistant Klebsiella pneumoniae assessed as potentiation of imipenem-induced antibacterial activity by measuring imipenem MIC at 16 ug/mL in Mueller-Hinton broth by CLSI protocol based method (reference value: 64 ug/mL); procedure, shortened: as §2
[7] = system: Klebsiella pneumoniae; assay: Binding affinity to OXA-48 in Klebsiella pneumoniae assessed as ezyme-compound adduct formation from loss of catechol group with increase in mass at 1:100 ezyme-compound ratio using nitrocefin as substrate at pH 7 and 25 degree C by MALDI-TOF MS analysis
Procedure, shortened: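 OXA-48 from K. pneumoniae incubated with ligand at 1:100 enzyme/inhibitor molar ratio in 50 mM Tris-HCl, 150 mM NaCl, 1 mM EDTA pH 7.0, 25 °C, 30 min; activity followed on aliquots by nitrocefin hydrolysis (482 nm) in phosphate/bicarbonate pH 7.4; samples then washed with 5 mM ammonium bicarbonate by ultrafiltration, freeze-dried, analysed by MALDI-TOF; triplicate.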

[8] = system: Escherichia coli; assay: as §3, with “DHA-1” for “CMY-2”; procedure, shortened: as §2
[9] = system: Acinetobacter baumannii ATCC 17978; assay: Inhibition of Acinetobacter baumannii ATCC 17978 OXA-24/40 expressed in Escherichia coli BL21 assessed as ratio of Kinact/Ki using nitrocefin as substrate measured after 15 mins by spectrophotometry analysis
[10] = target: Beta-lactamase OXA-23 (Acinetobacter baumannii) (UniProt Q9L4P2); assay: (§4) Inhibition of OXA-23 in carbapenem-resistant Acinetobacter baumannii ATCC 17978 transfected with pET-RA-KmR plasmid encoding rifampicin and kanamycin resistance assessed as potentiation of imipenem-induced antibacterial activity by measuring imipenem MIC at 16 ug/mL in Mueller-Hinton broth by CLSI protocol based method (reference value: 8 ug/mL); procedure, shortened: as §2
[11] = system: Acinetobacter baumannii ATCC 17978; assay: as §4, with “of OXA-24/40” for “of OXA-23”, “value: 64” for “value: 8”; procedure, shortened: as §2
[12] = system: Acinetobacter baumannii ATCC 17978; assay: Inhibition of carbapenem-resistant Acinetobacter baumannii ATCC 17978 OXA-24/40 expressed in Escherichia coli BL21 assessed as inactivation rate constant using nitrocefin as substrate measured after 15 mins by spectrophotometry analysis
[13] = Drug metabolism assessed as centered band formation at 295 nm leading to conjugate imine intermediate formation at 25 degree C measured up to 2 mins for 15 mins in presence of sodium methoxide by UV-Vis spectroscopy
Procedure, shortened: (§5)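 Methanolysis followed after adding 1 equivalent NaOMe (1 M in MeOH) at 25 °C over 15 min; UV-Vis spectra scanned 600–200 nm, 2.0 nm bandwidth, 1 cm cell, collected at 0.5, 1.0, 1.5 and 2.0 min; mixture afterwards checked by HPLC-MS.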

[14] = system: Acinetobacter baumannii ATCC 17978; assay: Inhibition of carbapenem-resistant Acinetobacter baumannii ATCC 17978 OXA-24/40 expressed in Escherichia coli BL21 assessed as ratio of Kinact/Ki using nitrocefin as substrate measured after 15 mins by spectrophotometry analysis relative to parent compound
[15] = system: Acinetobacter baumannii ATCC 17978; assay: Binding affinity to OXA-24/40 in carbapenem-resistant Acinetobacter baumannii ATCC 17978 assessed as ezyme-compound adduct formation from loss of catechol group with increase in mass at 1:100 ezyme-compound ratio using nitrocefin as substrate at pH 7 and 25 degree C by MALDI-TOF MS analysis
Procedure, shortened: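 OXA-24/40 (from a 0.9 mg mL-1 stock) was incubated with ligand at a 1:100 enzyme/inhibitor molar ratio in 50 mM Tris-HCl, 150 mM NaCl, 1 mM EDTA, pH 7.0, 25 °C, for 30 min. Activity was followed by nitrocefin hydrolysis at 482 nm. Samples were then washed and concentrated with 5 mM ammonium bicarbonate, freeze-dried, and analysed by MALDI-TOF for the covalent adduct mass shift, in triplicate.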

[16] = Drug metabolism assessed as decrease in centered band formation at 408 nm leading to -indolizine skeleton formation at 25 degree C measured up to 2 mins for 15 mins in presence of sodium methoxide by UV-Vis spectroscopy; procedure, shortened: as §5
[17] = system: Acinetobacter baumannii ATCC 17978; assay: Inhibition of carbapenem-resistant Acinetobacter baumannii ATCC 17978 OXA-24/40 expressed in Escherichia coli BL21 using nitrocefin as substrate measured after 15 mins by spectrophotometry analysis relative to parent compound
[18] = Drug metabolism assessed as decrease in centered band formation at 253 nm leading to -indolizine skeleton formation at 25 degree C measured up to 2 mins for 15 mins in presence of sodium methoxide by UV-Vis spectroscopy; procedure, shortened: as §5
[19] = system: Escherichia coli; assay: Antibacterial activity against wild type Escherichia coli TG1 in Mueller-Hinton broth by CLSI protocol based method; type: functional
Procedure, shortened: (§6)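 Broth microdilution MIC in Mueller-Hinton II broth following CLSI. Strains were grown in LB broth or on LB agar at 37 °C and stored at -80 °C in LB with 15% glycerol. MIC is the lowest concentration with no visible growth, given as the mean of three independent replicates.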

[20] = system: Klebsiella pneumoniae; assay: Antibacterial activity against wild type beta-lactam-resistant Klebsiella pneumoniae in Mueller-Hinton broth by CLSI protocol based method; type: functional; procedure, shortened: as §6
[21] = system: Acinetobacter baumannii; assay: Antibacterial activity against wild type carbapenem-susceptible Acinetobacter baumannii ATCC 17978 in Mueller-Hinton broth by CLSI protocol based method; type: functional; procedure, shortened: as §6

SMILES	Ratio [1]	MIC [2] [µg/mL]	MIC [3] [µg/mL]	Ki [4] [nM]	MIC [5] [µg/mL]	MIC [6] [µg/mL]	Activity [7]	MIC [8] [µg/mL]	Ratio [9] [M⁻¹ s⁻¹]	MIC [10] [µg/mL]	MIC [11] [µg/mL]	Kinact [12] [ms-1]	further results
Cn1cc(-c2ccnc(/C=C3/C(=O)N4[C@@H](C(=O)O)[C@](C)(COC(=O)Cc5ccc(O)c(O)c5)S(=O)(=O)[C@H]34)c2)cn1	64	< 0.25	16	217	2	8	Active	< 0.25	110000	1	1	24	–
C[C@]1(COC(=O)Cc2ccc(O)c(O)c2)[C@H](C(=O)O)N2C(=O)/C(=C/c3cc(Br)ccn3)[C@H]2S1(=O)=O	64	< 0.25	16	140	2	4	Active	< 0.25	159000	1	1	22	Drug metabolism [13]: Metabolite detected; Ratio [14]: 1.6; Activity [15]: Active; Drug metabolism [16]: Metabolite detected; Ratio Ki [17]: 2; Drug metabolism [18]: Metabolite detected
COc1ccnc(/C=C2/C(=O)N3[C@@H](C(=O)O)[C@](C)(COC(=O)Cc4ccc(O)c(O)c4)S(=O)(=O)[C@H]23)c1OC	–	< 0.25	256	276	2	64	Active	< 0.25	83200	4	8	24	–
CC(C)(O/N=C(\C(=O)N[C@@H]1C(=O)N2C(C(=O)[O-])=C(C[n+]3ccccc3)CS[C@H]12)c1csc(N)n1)C(=O)O [CEFTAZIDIME]	–	–	–	–	–	–	–	–	–	–	–	–	MIC [19]: ≤ 0.25 µg/mL
C[C@]1(COC(=O)Cc2ccc(O)c(O)c2)[C@H](C(=O)O)N2C(=O)/C(=C/c3nccc4ccsc34)[C@H]2S1(=O)=O	–	< 0.25	256	247	2	64	Active	< 0.25	47600	2	8	11	Activity [15]: Active
C[C@]1(COC(=O)Cc2ccc(O)c(O)c2)[C@H](C(=O)O)N2C(=O)/C(=C/c3ccc(F)cn3)[C@H]2S1(=O)=O	–	< 0.25	32	495	2	4	Active	< 0.25	48900	1	1	25	Activity [15]: Active
C[C@@H](O)[C@H]1C(=O)N2C(C(=O)O)=C(SCCNC=N)C[C@H]12 [IMIPENEM ANHYDROUS]	–	–	–	–	–	–	–	–	–	–	–	–	MIC [20]: 0.5 µg/mL (≈ 1.67 µM); MIC [21]: 0.5 µg/mL (≈ 1.67 µM)
NC(=O)[C@@H]1CC[C@@H]2CN1C(=O)N2OS(=O)(=O)[O-].[Na+] [AVIBACTAM SODIUM]	–	–	–	–	–	–	–	–	–	4	16	–	MIC [20]: 0.5 µg/mL; MIC [19]: 2 µg/mL; MIC [21]: 0.5 µg/mL
C[C@]1(COC(=O)Cc2ccc(O)c(O)c2)[C@H](C(=O)O)N2C(=O)/C(=C/c3cc4ccccc4cn3)[C@H]2S1(=O)=O	–	2	256	–	4	8	Active	2	–	2	2	–	–
O=C(NC1CCNCC1)[C@@H]1CC[C@@H]2CN1C(=O)N2OS(=O)(=O)O	64	< 0.25	16	–	4	8	–	< 0.25	–	8	64	–	–
C[C@]1(COC(=O)Cc2ccc(O)c(O)c2)[C@H](C(=O)O)N2C(=O)/C(=C/c3ccccn3)[C@H]2S1(=O)=O	64	< 0.25	16	234	2	4	–	< 0.25	98200	0.5	0.5	22	–
